In ChEMBL document CHEMBL1124612, “Synthesis and structure-activity relationships of a series of anxioselective pyrazolopyridine ester and amide anxiolytic agents” (J Med Chem, 1989):
The source made the active and inactive calls. The rule behind the calls is not given here.

Assays:
[1] = test system: GABA-A receptor; anion channel; test: Inhibition of [3H]flunitrazepam binding to GABA-A benzodiazepine receptor of rat cerebral cortex at 500 nM; type: tissue-based
Summary of the method: (§1)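 Rat cerebral cortex membranes were incubated with [3H]flunitrazepam in the presence of the test agent at a single concentration (nM), run in triplicate with under 7% variation between values. Binding is reported as % inhibition of [3H]flunitrazepam binding.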

[2] = test system: Rattus norvegicus; test: Minimum effective dose (po) tested for its anxiolytic activity in rat using the shock-induced suppression of drinking (SSD) test.; type: functional; settings: read-out: MED
Summary of the method: (§2)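 Rats (n = 8 per dose) were dosed orally at one or more levels and then run in the shock-induced suppression of drinking conflict test. MED is the dose producing a significant rise (p < 0.05, Student's t test) in mean shocks accepted relative to vehicle-treated controls.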

[3] = molecular target: GABA-A receptor; anion channel; test: Inhibition of [3H]flunitrazepam binding to GABA-A benzodiazepine receptor of rat cerebral cortex; type: tissue-based
[4] = test system: Rattus norvegicus; test: Minimum effective dose (ip) tested for its anxiolytic activity in rat using the shock-induced suppression of drinking (SSD) test.; type: functional; settings: read-out: MED
Summary of the method: (§3)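 Shock-induced suppression of drinking (Vogel-type conflict) in rats, with compounds given intraperitoneally at one or more dose levels, 8 rats per dose. MED is the lowest dose giving a significant increase (p < 0.05, Student's t test) in the mean number of shocks taken versus vehicle control.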

[5] = test system: Rattus norvegicus; test: Minimum effective dose (ip) tested for its anxiolytic activity in rat using the shock-induced suppression of drinking (SSD) test; NS is No Significant activity at 50 mg/Kg; type: functional, organism-based; summary of the method: as §3
[6] = molecular target: T1, GABA-A receptor; anion channel (Rattus norvegicus) (UniProt O09028+P15431+P18506+P18508+P19969+P20236+P23574+P23576+P28471+P28473+P30191+P62813+P63079+P63138+Q91ZM7+Q9ES14); test: Displacement of [3H]flunitrazepam from GABA-A benzodiazepine receptor of rat cerebral cortex at 50 nM; type: tissue-based; summary of the method: as §1
[7] = test system: Monkey; test: Compound was tested for activity using primate conflict test in monkey.; type: functional; settings: Cercopithecidae, in Primates; read-out: MED
[8] = test system: Rattus norvegicus; test: Compound was tested in vivo for activity to induce sedation or ataxia in rat using rotarod test; type: functional
[9] = species: Rattus norvegicus; test: Compound was tested for activity against ethanol-induced impairment of rotarod performance in rat.; type: functional
[10] = species: Rattus norvegicus; test: Sedative liability index (SLI) to indicate the separation between the anxiolytic and ataxic doses in rats; type: functional
Summary of the method: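 Ratio computed as rat rotorod ED50 (mg/kg) divided by the SSD minimum effective dose (mg/kg), with both given orally. The SSD MED is the lowest dose (N=8/dose) giving a significant increase (p < 0.05, Student's t test) in mean shocks taken over vehicle control in the rat shock-induced suppression of drinking test.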

[11] = Ethanol interaction ratio (EIR) of the compound.; type: ADME
Summary of the method: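 Ratio computed as rat rotorod ED50 for drug given with ethanol (mg/kg) divided by the SSD minimum effective dose (mg/kg), both orally. The SSD MED is the lowest dose (N=8/dose) giving a significant rise (p < 0.05, Student's t test) in mean shocks taken versus vehicle in the rat shock-induced suppression of drinking test.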

[12] = test system: Rattus norvegicus; test: Compound was tested in vivo for antagonistic activity against metrazole-induced convulsions in rat; type: functional
[13] = test system: GABA-A receptor; anion channel; test: Inhibition of [3H]flunitrazepam binding to GABA-A benzodiazepine receptor of rat cerebral cortex (Not Significant at 5000 nM); type: tissue-based; summary of the method: as §1
[14] = molecular target: T1, GABA-A receptor; anion channel (Rattus norvegicus); test: Displacement of [3H]flunitrazepam from GABA-A benzodiazepine receptor of rat cerebral cortex at 500 nM; type: tissue-based; summary of the method: as §1
[15] = test system: Rattus norvegicus; test: Minimum effective dose (ip) tested for its anxiolytic activity in rat using the shock-induced suppression of drinking (SSD) test; NS is No Significant activity at 25 mg/Kg; type: functional, organism-based; summary of the method: as §3
[16] = molecular target: GABA-A receptor; anion channel; test: Inhibition of [3H]flunitrazepam binding to GABA-A benzodiazepine receptor of rat cerebellum; type: tissue-based
[17] = molecular target: GABA-A receptor; anion channel; test: Inhibition of [3H]flunitrazepam binding to GABA-A benzodiazepine receptor of rat cortex
[18] = species: Rattus norvegicus; test: Compound was tested for activity against ethanol-induced impairment of rota rod performance in rat.; type: functional
[19] = molecular target: T1, GABA-A receptor; anion channel (Rattus norvegicus); test: Displacement of [3H]flunitrazepam from GABA-A benzodiazepine receptor of rat cerebral cortex at 800 nM; type: tissue-based; summary of the method: as §1
[20] = test system: Rattus norvegicus; test: Minimum effective dose (ip) tested for its anxiolytic activity in rat using the shock-induced suppression of drinking (SSD) test; NS is No Significant activity at […]; type: functional, organism-based; summary of the method: as §3
[21] = molecular target: T1, GABA-A receptor; anion channel (Rattus norvegicus); test: Displacement of [3H]flunitrazepam from GABA-A benzodiazepine receptor of rat cerebral cortex at 5000 nM; type: tissue-based; summary of the method: as §1
[22] = test system: Rattus norvegicus; test: Minimum effective dose (ip) tested for its anxiolytic activity in rat using the shock-induced suppression of drinking (SSD) test; NS is No Significant activity at 160 mg/Kg; type: functional, organism-based; summary of the method: as §3
[23] = test system: Rattus norvegicus; test: Minimum effective dose (po) tested for its anxiolytic activity in rat using the shock-induced suppression of drinking (SSD) test; NS is No Significant activity at 100 MG/kG; type: functional, organism-based; settings: 100 M; summary of the method: as §2
[24] = test system: Rattus norvegicus; test: Minimum effective dose (po) tested for its anxiolytic activity in rat using the shock-induced suppression of drinking (SSD) test; NS is No Significant activity at 50 mg/Kg; type: functional, organism-based; summary of the method: as §2

CC#CCCn1ncc2c(N)c(C(=O)N(C)CCC)cnc21
IC50 [1]: Not Active
minimal effective dose [2]: 12.5 mg/kg

CCCn1ncc2c(N)c(C(=O)OCC)c(C)nc21
IC50 [3]: 410 nM
minimal effective dose [4]: 80 mg/kg

CCCCCn1ncc2c(N)c(C(=O)Nc3ccccc3)cnc21
IC50 [3]: 790 nM
minimal effective dose [4]: 50 mg/kg

C=CCCOC(=O)c1c(C)nc2c(cnn2CCCCC)c1N
IC50 [3]: 174 nM
MED [5]: inactive

CCCCCn1ncc2c(N)c(C(=O)OCCC)c(C)nc21
IC50 [3]: 50 nM
minimal effective dose [4]: 25 mg/kg

C=CCN(C)C(=O)c1cnc2c(cnn2CCCCC)c1N
IC50 [1]: Not Active
minimal effective dose [2]: 12.5 mg/kg

C=CCNC(=O)c1c(C)nc2c(cnn2CCCCC)c1N
inhibition [6]: 0%
minimal effective dose [2]: 50 mg/kg

CCOC(=O)c1c(C)nc2c(cnn2CCC(C)CC)c1N (stereo not given)
IC50 [3]: 79 nM
minimal effective dose [4]: 25 mg/kg

CN1C(=O)CN=C(c2ccccc2)c2cc(Cl)ccc21 [DIAZEPAM]
minimal effective dose [7]: 1.6 mg/kg
ED50 [8]: 10.2 mg/kg
ED50 [9]: 2.5 mg/kg
minimal effective dose [2]: 5 mg/kg
SLI [10]: 2
EIR [11]: 0.5
ED50 [12]: 8.4 mg/kg

CCNc1c(C(=O)OCC)c(C)nc2c1cnn2CC
IC50 [13]: Not Active
minimal effective dose [4]: 25 mg/kg

C=CCNC(=O)c1cnc2c(cnn2CCC#CC)c1NC(=O)CC
inhibition [14]: 28%
minimal effective dose [2]: 1.6 mg/kg

CCOC(=O)c1c(C)nc2c(cnn2CCCC(C)(C)C)c1N
IC50 [3]: 404 nM
NS [15]: inactive

CCCCCn1ncc2c(N)c(C(=O)N(C)C)cnc21
IC50 [1]: Not Active
minimal effective dose [2]: 12.5 mg/kg

C=CCNC(=O)c1cnc2c(cnn2CCC#CC)c1N
IC50 [3]: 81 nM
IC50 [16]: 19 nM
IC50 [17]: 81 nM
minimal effective dose [7]: 3.1 mg/kg
ED50 [8]: 25.1 mg/kg
ED50 [18]: 3.1 mg/kg
minimal effective dose [2]: 0.8 mg/kg
SLI [10]: 31.4
EIR [11]: 3.9
ED50 [12]: 1 mg/kg

CCCCCn1ncc2c(N)c(C(=O)OCC(C)C)c(C)nc21
inhibition [14]: 55%
MED [15]: inactive

C=CCOC(=O)c1cnc2c(cnn2CCC(C)C)c1N
IC50 [3]: 5.7 nM
minimal effective dose [4]: 25 mg/kg

CCOC(=O)c1c(C)nc2c(cnn2CC)c1N(C)C
inhibition [19]: 13%
MED [15]: inactive

CCCCCn1ncc2c(N)c(C(=O)O)c(C)nc21
IC50 [13]: Not Active
minimal effective dose [5]: inactive

C#CCCCn1ncc2c(N)c(C(=O)OCC)c(C)nc21
IC50 [3]: 31 nM
minimal effective dose [2]: 25 mg/kg

CCCCCn1ncc2c(N)c(C(=O)OCC)c(CC)nc21
IC50 [3]: 302 nM
MED [20]: inactive

CCOC(=O)c1cc2cnn(CC)c2nc1C
inhibition [21]: 14%
NS [22]: inactive

C=CCOC(=O)c1cnc2c(cnn2CCCCC)c1N
IC50 [3]: 16 nM
MED [23]: inactive

CCCCCn1ncc2c(N)c(C(=O)NCCCC)c(C)nc21
inhibition [21]: 31%
MED [24]: inactive

CCCCCn1ncc2c(N)c(C(=O)OC(C)C)c(C)nc21
inhibition [21]: 48%
minimal effective dose [2]: 50 mg/kg

CCCCCn1ncc2c(N)c(C(=O)OCC)cnc21
MED [15]: inactive

C=CCNC(=O)c1cnc2c(cnn2CCCCC)c1O
IC50 [1]: Not Active
minimal effective dose [2]: 50 mg/kg

CCCCCn1ncc2c(N)c(C(=O)OC)c(C)nc21
inhibition [21]: 54%
